Assay results from ChEMBL document CHEMBL1154414, “In vitro and in vivo activities of T-705 against arenavirus and bunyavirus infections” (Antimicrob Agents Chemother, 2007).
Activity calls are given as the source filed them. The rule behind the calls is not given here.

Tests used:
Punta Toro virus [1] = experiment: Antiviral activity against 5000 PFU Punta Toro virus Adames infected C57BL/6 mouse assessed as mean viral titer per 0.1 g of liver at 30 mg/kg, po twice daily administered 24 hrs post viral challenge measured on day 3 of viral infection; format: functional
In short: (§1)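 Mice were infected subcutaneously with PTV and dosed by oral gavage twice daily; 5 per group (10 placebo) were killed on day 3 or 4. Liver homogenate or serum was serially diluted onto triplicate LLC-MK2 monolayers, and CPE was read 6–8 days later. 50% endpoints gave log10 CCID50 per 0.1 g liver or 0.1 ml serum. Detection range was 2.8–9.5; undetectable samples were assigned <2.8.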

Punta Toro virus [2] = experiment: Antiviral activity against 5000 PFU Punta Toro virus Adames infected C57BL/6 mouse assessed as mean viral titer per 0.1 mL of serum at 10 mg/kg, po twice daily administered 24 hrs post viral challenge measured on day 3 of viral infection; format: functional; in short: as §1
Punta Toro virus [3] = experiment: Antiviral activity against 50 PFU Punta Toro virus Adames infected C57BL/6 mouse assessed as mean day of death at 30 mg/kg, po twice daily for 5 days administered 24 hrs post viral challenge; format: functional
In short: (§2)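 Groups of 15 mice (25–30 placebo) were inoculated subcutaneously with PTV. Drug in 0.4% carboxymethylcellulose was given by oral gavage twice daily.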

Punta Toro virus [4] = experiment: Antiviral activity against 50 PFU Punta Toro virus Adames infected C57BL/6 mouse assessed as mean viral titer per 0.1 mL of serum at 10 mg/kg, po twice daily administered 24 hrs post viral challenge measured on day 3 of viral infection; format: functional
In short: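 Mice were infected subcutaneously with PTV and dosed by oral gavage twice daily with drug in 0.4% CMC. Five per group (10 placebo) were sacrificed on day 3 or 4. Serially diluted liver homogenate or serum went into triplicate LLC-MK2 wells, and CPE 50% endpoints were read at 6–8 days. The range was 2.8–9.5 log10 CCID50/0.1 g or 0.1 ml, with undetectable samples set to 2.8 and saturated samples to 9.5.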

Punta Toro virus [5] = experiment: Antiviral activity against Punta Toro virus Adames infected Syrian golden hamster assessed as survival at 30 mg/kg, po twice daily for 6 days administered 4 hrs before viral challenge; format: functional
In short: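 Hamsters (groups of 15, placebo 25-30) were challenged subcutaneously with 50 PFU and dosed twice daily by oral gavage in 0.4% CMC vehicle.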

Rift Valley fever virus = experiment: Antiviral activity against Rift Valley fever virus MP-12 assessed as inhibition of virus-induced visual cytopathic effect after 3 to 5 days; format: functional, organism-based
In short: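 Virus in medium with 2% FBS was used at the CCID50 that gave maximal CPE. Half-log drug dilutions (DMSO stock, ≤1% DMSO at the top concentration) were added at infection. EC50 was derived by regression analysis.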

Pichinde virus [6] = experiment: Antiviral activity against Pichinde virus An 4763 infected Syrian golden hamster assessed as mean serum ALT levels at 50 mg/kg, po twice daily for 7 days administered 72 hrs post viral-challenge measured on day 7 of viral infection measured on day 7 of viral infection; format: functional
In short: (§3)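 Hamsters were challenged intraperitoneally (bilateral, 65 PFU) and given twice-daily oral gavage doses (0.4% CMC vehicle). Five per group were sacrificed on day 7 and serum was collected. Serum ALT activity was measured by kinetic assay. Three sham-infected animals set the baselines.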

Pichinde virus [7] = experiment: Antiviral activity against Pichinde virus An 4763 infected Syrian golden hamster assessed as mean viral titer per 0.1 g of liver at 20 mg/kg, po twice daily for 7 days administered 72 hrs post viral-challenge measured on day 7 of viral infection; format: functional
In short: (§4)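 Hamsters (groups of 15, placebo 25-30) were dosed orally by gavage twice daily (drug suspended in 0.4% CMC) after bilateral intraperitoneal challenge with 65 PFU. Five per group were killed on day 7. Liver homogenate or serum was serially diluted onto triplicate B-SC-1 wells, CPE was read at 6-8 days, and the 50% endpoint was taken. Range was 2.8-9.5 log10 CCID50/0.1 g or 0.1 ml, with undetectable assigned <2.8.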

Pichinde virus [8] = experiment: Antiviral activity against Pichinde virus An 4763 infected Syrian golden hamster assessed as mean serum ALT levels at 20 mg/kg, po twice daily for 7 days administered 72 hrs post viral-challenge measured on day 7 of viral infection; format: functional; in short: as §3
Punta Toro virus [9] = experiment: Antiviral activity against 500 PFU Punta Toro virus Adames infected C57BL/6 mouse assessed as mean day of death at 30 mg/kg, po twice daily for 5 days administered 24 hrs post viral challenge; format: functional; in short: as §2
Punta Toro virus [10] = experiment: Antiviral activity against 500 PFU Punta Toro virus Adames infected C57BL/6 mouse assessed as mean day of death at 10 mg/kg, po twice daily for 5 days administered 24 hrs post viral challenge; format: functional; in short: as §2
Punta Toro virus [11] = experiment: Antiviral activity against 500 PFU Punta Toro virus Adames infected C57BL/6 mouse assessed as mean viral titer per 0.1 mL of serum at 30 mg/kg, po twice daily administered 24 hrs post viral challenge measured on day 3 of viral infection; format: functional; in short: as §1
Punta Toro virus [12] = experiment: Antiviral activity against 500 PFU Punta Toro virus Adames infected C57BL/6 mouse assessed as mean serum ALT levels at 30 mg/kg, po twice daily administered 24 hrs post viral challenge measured on day 3 of viral infection; format: functional
In short: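 C57BL/6 mice received subcutaneous PTV, then oral gavage twice daily for 5–7 days. T-705 was given in 0.4% CMC and ribavirin in saline. Five mice per group (10 placebo) were killed on day 3 or 4, and serum was collected. ALT activity was measured by kinetic assay. Three sham-infected mice set baselines.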

Punta Toro virus [13] = experiment: Antiviral activity against 500 PFU Punta Toro virus Adames infected C57BL/6 mouse assessed as mean serum ALT levels at 10 mg/kg, po twice daily administered 24 hrs post viral challenge measured on day 3 of viral infection; format: functional
In short: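 Subcutaneous PTV infection was followed by oral gavage twice daily with drug suspended in 0.4% CMC. Serum was collected from 5 sacrificed mice per group (10 placebo) on day 3 or 4. ALT activity was measured by kinetic assay, and sham-infected mice set the baselines.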

Pichinde virus [14] = experiment: Antiviral activity against Pichinde virus An 4763 in Vero cells assessed as inhibition of virus-induced visual cytopathic effect after 7 to 8 days; format: functional, organism-based
In short: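 Subconfluent (50-70%) Vero cells were infected with virus in 2% FBS medium at the CCID50 giving maximal CPE. Half-log drug dilutions were added at infection. EC50 was obtained by regression analysis.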

Pichinde virus [15] = experiment: Antiviral activity against Pichinde virus An 4763 infected Syrian golden hamster assessed as mean viral titer per 0.1 mL of serum at 40 mg/kg, po twice daily for 7 days administered 4 hrs before viral-challenge measured on day 7 of viral infection; format: functional
Pichinde virus [16] = experiment: Antiviral activity against Pichinde virus An 4763 infected Syrian golden hamster assessed as inhibition of liver damage at 40 mg/kg, po twice daily for 7 days administered 4 hrs before viral-challenge measured on day 7 of viral infection; format: functional, organism-based; design: dose 40 mg/kg
In short: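 Hamsters were challenged intraperitoneally (bilateral, 65 PFU) and dosed twice daily by oral gavage in 0.4% CMC. On day 7, five animals per group were sacrificed. Livers were scored 0-4 for hepatic icterus (0 normal, 4 maximal yellow coloration), and serum ALT was measured by kinetic assay.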

Pichinde virus [17] = experiment: Antiviral activity against Pichinde virus An 4763 infected Syrian golden hamster assessed as animals with detectable virus level in liver at 50 mg/kg, po twice daily for 7 days administered 24 hrs post viral-challenge measured on day 7 of viral infection; format: functional; in short: as §4
Punta Toro virus [18] = experiment: Antiviral activity against 5000 PFU Punta Toro virus Adames infected C57BL/6 mouse assessed as animals with detectable virus level in serum at 30 mg/kg, po twice daily administered 24 hrs post viral challenge measured on day 3 of viral infection; format: functional; in short: as §1

Structure (SMILES)	log10CCID50 (Punta Toro virus [1])	log10CCID50 (Punta Toro virus [2])	Activity (Punta Toro virus [3]) [days]	log10CCID50 (Punta Toro virus [4])	survival at 30 mg/kg (Punta Toro virus [5]; Punta Toro virus, Adames) [%]	EC50 (Rift Valley fever virus) [µM]	Activity (Pichinde virus [6]) [IU/L]	log10CCID50 (Pichinde virus [7])	Activity (Pichinde virus [8]) [IU/L]	Activity (Punta Toro virus [9]) [days]	Activity (Punta Toro virus [10]) [days]	log10CCID50 (Punta Toro virus [11])	Activity (Punta Toro virus [12]) [IU/L]	Activity (Punta Toro virus [13]) [IU/L]	EC50 (Pichinde virus [14]) [µM]	log10CCID50 (Pichinde virus [15])	Activity (Pichinde virus [16])	Activity (Pichinde virus [17]) [%]	Activity (Punta Toro virus [18]) [%]	Activity (Punta Toro virus [5]) [%]
NC(=O)c1nc(F)cnc1O [FAVIPIRAVIR]	<2.9	<5.2	>21	6.9	90	32	411	>8.6	1890	5	4.7	<5.1	900	3302	6	<3	Active	100	80	
NC(=O)c1ncn([C@@H]2O[C@H](CO)[C@@H](O)[C@H]2O)n1 [RIBAVIRIN]	<2.9	5.9	>21	<4.9		53	15	6.8	67	5.3	5	<5	450	2150	13	<3	Active	100	60	70
